Values after ≈ are worked out from the molar mass of the structure shown.
How the values were obtained:
Aspergillus lentulus [1] = assay: Antimicrobial activity against Aspergillus lentulus isolate CNM-CM-4387 obtained from sputum of patient after 48 hrs by broth microdilution method; format: functional; details: isolate CNM-CM-4387, 48 h
Outline: (§1)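 CLSI M38-A broth microdilution with modifications: RPMI 1640 with L-glutamine, 2% glucose, buffered to pH 7 with 0.165 M MOPS. Inoculum of 1 × 10^5 to 5 × 10^5 CFU/ml from 3- to 5-day-old cultures. Incubated 35°C, 48 h, humid. Visual reading with a mirror. MIC is complete growth inhibition; echinocandin MEC is hyphal morphological alteration. Azoles 8 to 0.015 μg/ml; others 16 to 0.03 μg/ml.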

Aspergillus viridinutans [2] = assay: Antimicrobial activity against Aspergillus viridinutans isolate CNM-CM-4518 obtained from nail of patient after 48 hrs by broth microdilution method; format: functional; details: isolate CNM-CM-4518, 48 h; outline: as §1
Aspergillus fumigatus = assay: Antimicrobial activity against Aspergillus fumigatus ATCC 2004305 after 48 hrs by broth microdilution method; format: functional; details: ATCC 2004305, 48 h
Aspergillus lentulus [3] = assay: Antimicrobial activity against Aspergillus lentulus isolate CNM-CM-3134 obtained from sputum of patient after 48 hrs by broth microdilution method; format: functional; details: isolate CNM-CM-3134, 48 h; outline: as §1
Neosartorya hiratsukae [4] = assay: Antimicrobial activity against Neosartorya hiratsukae isolate CNM-CM-3740 obtained from oropharyngeal exudate of patient after 48 hrs by broth microdilution method; format: functional; details: Aspergillus hiratsukae, isolate CNM-CM-3740, 48 h; outline: as §1
Neosartorya hiratsukae [5] = assay: Antimicrobial activity against Neosartorya hiratsukae isolate CNM-CM-3305 obtained from skin of patient after 48 hrs by broth microdilution method; format: functional; details: Aspergillus hiratsukae, isolate CNM-CM-3305, 48 h; outline: as §1
Aspergillus lentulus [6] = assay: Antimicrobial activity against Aspergillus lentulus isolate CNM-CM-4330 obtained from sputum of patient after 48 hrs by broth microdilution method; format: functional; details: isolate CNM-CM-4330, 48 h; outline: as §1
[7] = system: Aspergillus fumisynnematus; assay: Antimicrobial activity against Aspergillus fumisynnematus isolate CNM-CM-4063 obtained from bronchoalveolar aspirate of patient after 48 hrs by broth microdilution method; format: functional; details: isolate CNM-CM-4063, Lung; outline: as §1
Aspergillus lentulus [8] = assay: Antimicrobial activity against Aspergillus lentulus isolate CNM-CM-4426 obtained from sputum of patient after 48 hrs by broth microdilution method; format: functional; details: isolate CNM-CM-4426, 48 h; outline: as §1
Aspergillus lentulus [9] = assay: Antimicrobial activity against Aspergillus lentulus isolate CNM-CM-4415 obtained from sputum of patient after 48 hrs by broth microdilution method; format: functional; details: isolate CNM-CM-4415, 48 h; outline: as §1
Aspergillus lentulus [10] = assay: Antimicrobial activity against Aspergillus lentulus isolate CNM-CM-4420 obtained from nail of patient after 48 hrs by broth microdilution method; format: functional; details: isolate CNM-CM-4420, 48 h; outline: as §1
Aspergillus lentulus [11] = assay: Antimicrobial activity against Aspergillus lentulus isolate CNM-CM-3538 obtained from sputum of patient after 48 hrs by broth microdilution method; format: functional; details: isolate CNM-CM-3538, 48 h; outline: as §1
Aspergillus lentulus [12] = assay: Antimicrobial activity against Aspergillus lentulus isolate CNM-CM-4428 obtained from skin of patient after 48 hrs by broth microdilution method; format: functional; details: isolate CNM-CM-4428, 48 h; outline: as §1
Aspergillus lentulus [13] = assay: Antimicrobial activity against Aspergillus lentulus isolate CNM-CM-3599 obtained from sputum of patient after 48 hrs by broth microdilution method; format: functional; details: isolate CNM-CM-3599, 48 h; outline: as §1
Neosartorya hiratsukae [14] = assay: Antimicrobial activity against Neosartorya hiratsukae isolate CNM-CM-4328 obtained from cornea of patient after 48 hrs by broth microdilution method; format: functional; details: Aspergillus hiratsukae, isolate CNM-CM-4328, Cornea; outline: as §1
Aspergillus lentulus [15] = assay: Antimicrobial activity against Aspergillus lentulus isolate CNM-CM-3537 obtained from sputum of patient after 48 hrs by broth microdilution method; format: functional; details: isolate CNM-CM-3537, 48 h; outline: as §1
Neosartorya hiratsukae [16] = assay: Antimicrobial activity against Neosartorya hiratsukae isolate CNM-CM-3764 obtained from oropharyngeal exudate of patient after 48 hrs by broth microdilution method; format: functional; details: Aspergillus hiratsukae, isolate CNM-CM-3764, 48 h; outline: as §1
Aspergillus viridinutans [17] = assay: Antimicrobial activity against Aspergillus viridinutans isolate CNM-CM-3147 obtained from oropharyngeal exudate of patient after 48 hrs by broth microdilution method; format: functional; details: isolate CNM-CM-3147, 48 h; outline: as §1
[18] = system: Aspergillus fumigatiaffinis; assay: Antimicrobial activity against Aspergillus fumigatiaffinis isolate CNM-CM-3227 obtained from bronchoalveolar lavage fluid of patient after 48 hrs by broth microdilution method; details: isolate CNM-CM-3227, Lung
[19] = system: Neosartorya pseudofischeri; assay: Antimicrobial activity against Neosartorya pseudofischeri isolate CNM-CM-3914 obtained from nail of patient after 48 hrs by broth microdilution method; format: functional; details: Aspergillus thermomutatus, isolate CNM-CM-3914, 48 h
Outline: (§2)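 CLSI M38-A broth microdilution with modifications: RPMI 1640 with L-glutamine, MOPS-buffered to pH 7, plus 2% glucose. Inoculum 1 × 10^5 to 5 × 10^5 CFU/ml from 3–5-day cultures. Incubated at 35°C for 48 h, humid. Read visually with a mirror. MIC = complete growth inhibition; echinocandin MEC = altered hyphal morphology. QC strain A. fumigatus ATCC 2004305.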

Aspergillus lentulus [20] = assay: Antimicrobial activity against Aspergillus lentulus isolate CNM-CM-3364 obtained from bronchoalveolar lavage fluid of patient after 48 hrs by broth microdilution method; format: functional; details: isolate CNM-CM-3364, Lung; outline: as §1
Aspergillus lentulus [21] = assay: Antimicrobial activity against Aspergillus lentulus isolate CNM-CM-1290 obtained from sputum of patient after 48 hrs by broth microdilution method; format: functional; details: isolate CNM-CM-1290, 48 h; outline: as §1
Aspergillus lentulus [22] = assay: Antimicrobial activity against Aspergillus lentulus isolate CNM-CM-3583 obtained from sputum of patient after 48 hrs by broth microdilution method; format: functional; details: isolate CNM-CM-3583, 48 h; outline: as §1
[23] = system: Neosartorya pseudofischeri; assay: Antimicrobial activity against Neosartorya pseudofischeri isolate CNM-CM-4060 obtained from sputum of patient after 48 hrs by broth microdilution method; format: functional; details: Aspergillus thermomutatus; outline: as §2
[24] = system: Neosartorya pseudofischeri; assay: Antimicrobial activity against Neosartorya pseudofischeri isolate CNM-CM-3769 obtained from sputum of patient after 48 hrs by broth microdilution method; format: functional; details: Aspergillus thermomutatus; outline: as §2
Aspergillus lentulus [25] = assay: Antimicrobial activity against Aspergillus lentulus isolate CNM-CM-4370 obtained from sputum of patient after 48 hrs by broth microdilution method; format: functional; details: isolate CNM-CM-4370, 48 h; outline: as §1
Neosartorya hiratsukae [26] = assay: Antimicrobial activity against Neosartorya hiratsukae isolate CNM-CM-3303 obtained from skin of patient after 48 hrs by broth microdilution method; format: functional; details: Aspergillus hiratsukae, isolate CNM-CM-3303, 48 h; outline: as §1
[27] = system: Neosartorya pseudofischeri; assay: Antimicrobial activity against Neosartorya pseudofischeri isolate CNM-CM-2270 obtained from sputum of patient after 48 hrs by broth microdilution method; format: functional; details: Aspergillus thermomutatus, isolate CNM-CM-2270, 48 h; outline: as §2
[28] = system: Aspergillus fumigatiaffinis; assay: Antimicrobial activity against Aspergillus fumigatiaffinis isolate CNM-CM-2280 obtained from sputum of patient after 48 hrs by broth microdilution method; details: isolate CNM-CM-2280, 48 h

Compound: CN(C/C=C/C#CC(C)(C)C)Cc1cccc2ccccc12 [TERBINAFINE]
- MIC (Aspergillus lentulus [1]): 0.5 µg/mL (≈ 1.72 µM)
- MIC (Aspergillus viridinutans [2]): 0.75 µg/mL (≈ 2.57 µM)
- MIC (Aspergillus fumigatus): 2 µg/mL (≈ 6.86 µM)
- MIC (Aspergillus lentulus [3]): 1.75 µg/mL (≈ 6 µM)
- MIC (Neosartorya hiratsukae [4]): 0.2 µg/mL (≈ 0.686 µM)
- MIC (Neosartorya hiratsukae [5]): 0.06 µg/mL (≈ 0.206 µM)
- MIC (Aspergillus lentulus [6]): 0.5 µg/mL (≈ 1.72 µM)
- MIC [7]: 1.66 µg/mL (≈ 5.7 µM)
- MIC (Aspergillus lentulus [8]): 0.83 µg/mL (≈ 2.85 µM)
- MIC (Aspergillus lentulus [9]): 0.5 µg/mL (≈ 1.72 µM)
- MIC (Aspergillus lentulus [10]): 1 µg/mL (≈ 3.43 µM)
- MIC (Aspergillus lentulus [11]): 1 µg/mL (≈ 3.43 µM)
- MIC (Aspergillus lentulus [12]): 0.66 µg/mL (≈ 2.26 µM)
- MIC (Aspergillus lentulus [13]): 1 µg/mL (≈ 3.43 µM)
- MIC (Neosartorya hiratsukae [14]): 0.09 µg/mL (≈ 0.309 µM)
- MIC (Aspergillus lentulus [15]): 1 µg/mL (≈ 3.43 µM)
- MIC (Neosartorya hiratsukae [16]): 0.25 µg/mL (≈ 0.858 µM)
- MIC (Aspergillus viridinutans [17]): 1.2 µg/mL (≈ 4.12 µM)
- MIC [18]: 1.4 µg/mL (≈ 4.8 µM)
- MIC [19]: 0.5 µg/mL (≈ 1.72 µM)
- MIC (Aspergillus lentulus [20]): 0.5 µg/mL (≈ 1.72 µM)
- MIC (Aspergillus lentulus [21]): 1.33 µg/mL (≈ 4.56 µM)
- MIC (Aspergillus lentulus [22]): 1.25 µg/mL (≈ 4.29 µM)
- MIC [23]: 0.5 µg/mL (≈ 1.72 µM)
- MIC [24]: 1.33 µg/mL (≈ 4.56 µM)
- MIC (Aspergillus lentulus [25]): 0.5 µg/mL (≈ 1.72 µM)
- MIC (Neosartorya hiratsukae [26]): 0.09 µg/mL (≈ 0.309 µM)
- MIC [27]: 1 µg/mL (≈ 3.43 µM)
- MIC [28]: 1.66 µg/mL (≈ 5.7 µM)

Compound: C[C@@H](c1ncncc1F)[C@](O)(Cn1cncn1)c1ccc(F)cc1F [VORICONAZOLE]
- MIC (Aspergillus lentulus [1]): 4 µg/mL (≈ 11.5 µM)
- MIC (Aspergillus viridinutans [2]): 4 µg/mL (≈ 11.5 µM)
- MIC (Aspergillus fumigatus): 0.25 µg/mL (≈ 0.716 µM)
- MIC (Aspergillus lentulus [3]): 6 µg/mL (≈ 17.2 µM)
- MIC (Neosartorya hiratsukae [4]): 1 µg/mL (≈ 2.86 µM)
- MIC (Neosartorya hiratsukae [5]): 0.375 µg/mL (≈ 1.07 µM)
- MIC (Aspergillus lentulus [6]): 3 µg/mL (≈ 8.59 µM)
- MIC [7]: 0.83 µg/mL (≈ 2.38 µM)
- MIC (Aspergillus lentulus [8]): 5.33 µg/mL (≈ 15.3 µM)
- MIC (Aspergillus lentulus [9]): 5.33 µg/mL (≈ 15.3 µM)
- MIC (Aspergillus lentulus [10]): 5.33 µg/mL (≈ 15.3 µM)
- MIC (Aspergillus lentulus [11]): 7.5 µg/mL (≈ 21.5 µM)
- MIC (Aspergillus lentulus [12]): 5 µg/mL (≈ 14.3 µM)
- MIC (Aspergillus lentulus [13]): 4 µg/mL (≈ 11.5 µM)
- MIC (Neosartorya hiratsukae [14]): 1.25 µg/mL (≈ 3.58 µM)
- MIC (Aspergillus lentulus [15]): 3.5 µg/mL (≈ 10 µM)
- MIC (Neosartorya hiratsukae [16]): 1.66 µg/mL (≈ 4.75 µM)
- MIC (Aspergillus viridinutans [17]): 4 µg/mL (≈ 11.5 µM)
- MIC [18]: 5.6 µg/mL (≈ 16 µM)
- MIC [19]: 6.66 µg/mL (≈ 19.1 µM)
- MIC (Aspergillus lentulus [20]): 5.6 µg/mL (≈ 16 µM)
- MIC (Aspergillus lentulus [21]): 4.5 µg/mL (≈ 12.9 µM)
- MIC (Aspergillus lentulus [22]): 3.5 µg/mL (≈ 10 µM)
- MIC [23]: 3.33 µg/mL (≈ 9.53 µM)
- MIC [24]: 3.33 µg/mL (≈ 9.53 µM)
- MIC (Aspergillus lentulus [25]): 5.33 µg/mL (≈ 15.3 µM)
- MIC (Neosartorya hiratsukae [26]): 0.5 µg/mL (≈ 1.43 µM)
- MIC [27]: 3 µg/mL (≈ 8.59 µM)
- MIC [28]: 6.66 µg/mL (≈ 19.1 µM)

Source: ChEMBL document CHEMBL1255284, “Aspergillus section Fumigati: antifungal susceptibility patterns and sequence-based identification” (2008)
